Experimental findings from ChEMBL document CHEMBL3085655, “4β-Methyl-5-(3-hydroxyphenyl)morphan opioid agonist and partial agonist derived from a 4β-methyl-5-(3-hydroxyphenyl)morphan pure antagonist” (J Med Chem, 2013) are described below.

Usually Emax stands for the greatest response seen or fitted, relative to the assay's reference. For orientation: EC50 means the concentration giving half of the maximal effect. Low readings indicate greater potency, high ones weaker potency. Usually Ki stands for the dissociation constant of the complex between target and ligand, obtained from inhibition or displacement. Read a low Ki as higher affinity.

Test [1] deals with T1, Kappa-type opioid receptor (Homo sapiens, UniProt P41145). Nature of the test: Antagonist activity at human kappa opioid receptor expressed in CHO cells by [35S]GTPgammaS binding assay. It is filed as functional, cell-based. In a few lines: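 Inhibition of [35S]GTPγS binding stimulated by the selective agonist in CHO cells over-expressing the human receptor. Agonists were DPDPE (delta) and U69,593 (kappa). Agonist dose-response curves run with and without a single concentration of test compound. Ke = [L]/(DR−1), where DR is the ratio of agonist EC50 with and without test compound. Mean ± SE of at least three experiments.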
T1 sequence (P41145 whole entry): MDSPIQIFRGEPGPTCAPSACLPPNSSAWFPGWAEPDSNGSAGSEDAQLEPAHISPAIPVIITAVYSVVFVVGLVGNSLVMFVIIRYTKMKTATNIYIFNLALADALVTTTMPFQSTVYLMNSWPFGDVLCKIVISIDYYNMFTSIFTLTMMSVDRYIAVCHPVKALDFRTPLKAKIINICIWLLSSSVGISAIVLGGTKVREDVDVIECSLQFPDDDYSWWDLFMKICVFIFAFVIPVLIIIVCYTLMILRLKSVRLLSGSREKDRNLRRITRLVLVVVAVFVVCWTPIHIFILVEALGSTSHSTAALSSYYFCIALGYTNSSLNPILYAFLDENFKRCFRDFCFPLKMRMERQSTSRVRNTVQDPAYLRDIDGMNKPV
(GTPγS is a poorly hydrolysed GTP analogue; its binding reports G protein activation.)

Test [2] concerns the target T2, Delta-type opioid receptor (Homo sapiens, UniProt P41143). Nature of the test: Intrinsic agonist activity at human delta opioid receptor expressed in CHO cells by [35S]GTPgammaS binding assay. The test is classed as functional, cell-based.
The target of test [3] is T3, Mu-type opioid receptor (Homo sapiens, UniProt P35372). Nature of the test: Agonist activity at human mu opioid receptor expressed in CHO cells by [35S]GTPgammaS binding assay relative to DAMGO. It is filed as functional, cell-based. In a few lines:
(§1)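 Membranes from CHO cells over-expressing the human receptor. Stimulated [35S]GTPγS binding measured with eight concentrations chosen to define both asymptotes of the concentration-response curve. EC50 and Emax calculated. Emax expressed as a percentage of the Emax of the standard agonist on the same plate: DAMGO (mu), DPDPE (delta), U50,488 (kappa). Mean ± SE of at least three experiments.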

The target of test [4] is T3, Mu-type opioid receptor. Nature of the test: Agonist activity at human mu opioid receptor expressed in CHO cells by [35S]GTPgammaS binding assay. The test is classed as functional, cell-based. In a few lines: as §1
The target in test [5] is T2, Delta-type opioid receptor. Nature of the test: Agonist activity at human delta opioid receptor expressed in CHO cells by [35S]GTPgammaS binding assay relative to DPDPE. The test is classed as functional, cell-based. A digest of the protocol: as §1
In test [6] the target is T3, Mu-type opioid receptor. Nature of the test: Displacement of [3H]DAMGO from human mu opioid receptor expressed in CHO cells. The test is classed as cell-based. In a few lines: (§2)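 Competition radioligand binding at the human receptors, run at the Psychoactive Drug Screening Program. Radioligands were [3H]DAMGO (MOR), [3H]DADLE (DOR) and [3H]U69,593 (KOR). Radioligand Kd determined by homologous competition binding with the receptor-specific radioligand. Ki values reported.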
(In general: In a radioligand displacement assay an active substance lowers the binding of a labelled ligand.)

For test [7], the target named is T1, Kappa-type opioid receptor. Nature of the test: Displacement of [3H]U-69593 from human kappa opioid receptor expressed in CHO cells. It is filed as cell-based. In a few lines:
as §2

Test [8] concerns the target T2, Delta-type opioid receptor. Nature of the test: Agonist activity at human delta opioid receptor expressed in CHO cells by [35S]GTPgammaS binding assay. The test is classed as functional, cell-based. In a few lines: as §1
Test [9] has as its target T2, Delta-type opioid receptor. Nature of the test: Displacement of [3H]DADLE from human delta opioid receptor expressed in CHO cells. It is filed as cell-based. A digest of the protocol:
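Competition radioligand binding at the human receptors, run at the Psychoactive Drug Screening Program. Radioligand Kd determined by homologous competition binding with the receptor-specific radioligand. Ki values reported.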

The target in test [10] is T1, Kappa-type opioid receptor. Nature of the test: Agonist activity at human kappa opioid receptor expressed in CHO cells by [35S]GTPgammaS binding assay. It is filed as functional, cell-based. In a few lines: as §1
Test [11] addresses T1, Kappa-type opioid receptor. Nature of the test: Agonist activity at human kappa opioid receptor expressed in CHO cells by [35S]GTPgammaS binding assay relative to U50,488. The test is classed as functional, cell-based. In a few lines:
as §1

Test [12] concerns the target T2, Delta-type opioid receptor. Nature of the test: Intrinsic activity at human delta opioid receptor expressed in CHO cells by [35S]GTPgammaS binding assay. The test is classed as functional, cell-based.

T2 sequence (P41143 whole entry): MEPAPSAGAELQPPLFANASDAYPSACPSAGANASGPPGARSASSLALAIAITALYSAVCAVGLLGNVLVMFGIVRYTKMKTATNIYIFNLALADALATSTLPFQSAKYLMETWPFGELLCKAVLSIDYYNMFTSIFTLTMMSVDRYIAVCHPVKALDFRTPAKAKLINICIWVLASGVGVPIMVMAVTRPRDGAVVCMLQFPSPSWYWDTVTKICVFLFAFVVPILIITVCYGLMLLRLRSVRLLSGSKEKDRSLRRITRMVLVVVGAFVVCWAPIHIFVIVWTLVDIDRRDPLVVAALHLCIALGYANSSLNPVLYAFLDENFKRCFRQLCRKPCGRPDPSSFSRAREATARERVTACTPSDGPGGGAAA
T3 sequence (P35372 whole entry): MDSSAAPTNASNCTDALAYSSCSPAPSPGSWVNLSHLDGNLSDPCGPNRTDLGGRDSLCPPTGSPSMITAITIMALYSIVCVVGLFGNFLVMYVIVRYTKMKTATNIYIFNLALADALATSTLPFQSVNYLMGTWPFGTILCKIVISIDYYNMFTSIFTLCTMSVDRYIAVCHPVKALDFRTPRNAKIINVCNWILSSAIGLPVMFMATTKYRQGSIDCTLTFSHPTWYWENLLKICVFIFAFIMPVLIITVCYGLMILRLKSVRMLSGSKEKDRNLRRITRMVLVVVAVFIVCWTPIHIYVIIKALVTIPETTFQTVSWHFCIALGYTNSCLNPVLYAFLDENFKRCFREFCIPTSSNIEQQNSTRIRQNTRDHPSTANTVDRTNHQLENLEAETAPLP

In test [1], `C[C@H]1CN(CCCc2ccccc2)[C@@H]2C[C@@H](N)C[C@@]1(c1cccc(O)c1)C2` returned a Ke of 21.7 nM. In [2], the Agonist potency is > 5000 nM. This compound displayed an Emax on Mu-type opioid receptor [3] of 44%. The compound further had an EC50 on Mu-type opioid receptor [4] of 20.6 nM.

On to `C[C@@H]1CN(CCCc2ccccc2)[C@H]2C[C@H](N(C)C)C[C@]1(c1cccc(O)c1)C2`, for which the Emax in test [5] was 55%; on Mu-type opioid receptor [3] it was 104%. In addition, the Ki was found to be 0.28 nM at Mu-type opioid receptor [6], 9.9 nM in [7] and 18.4 nM in test [9]. For the same compound, the concentration for a half-maximal effect (EC50) worked out at 38 nM in test [8] and 6.5 nM on Mu-type opioid receptor [4].

Regarding `C[C@@H]1CN(CCCc2ccccc2)[C@H]2C[C@H](N)C[C@]1(c1cccc(O)c1)C2`, the maximum response (Emax) was 101% in test [5] and 74% at Mu-type opioid receptor [3]. In test [1], this compound showed a Ke of 10.1 nM. For the same compound, the concentration for a half-maximal effect (EC50) in test [8] (cho) is 7.5 nM; at Mu-type opioid receptor [4] (cho), 19.5 nM.

In the case of `C[C@@H]1CN(CCCc2ccccc2)[C@H]2C[C@H](N(C)CC3CC3)C[C@]1(c1cccc(O)c1)C2`, the EC50 in [10] turned out to be 40 nM; in test [8] it was 10.3 nM; on Mu-type opioid receptor [4], 2.7 nM. For the same compound, the maximal response (Emax) came to 24% in test [5], 109% at Mu-type opioid receptor [3] and 38% in [11]. Further, the Ki at Mu-type opioid receptor [6] was found to be 0.43 nM; in test [7], 0.92 nM; in [9], 9.04 nM.

For the compound `C[C@@H]1CN(CCCc2ccccc2)[C@H]2C[C@H](NCC3CC3)C[C@]1(c1cccc(O)c1)C2`, the inhibitory constant (Ki) at Mu-type opioid receptor [6] was found to be 7.55 nM; in test [7], 13.7 nM. Further, on Mu-type opioid receptor [3], the Emax worked out at 52%. On Mu-type opioid receptor [4], this compound showed a half-maximal effective concentration (EC50) of 130 nM.

On to `CCN(C)[C@H]1C[C@H]2C[C@@](c3cccc(O)c3)(C1)[C@H](C)CN2CCCc1ccccc1`, for which the Intrinsic activity in [12] is > 5 µM. Besides, the Agonist potency in test [2] was > 5000 nM. The compound also gave an Emax on Mu-type opioid receptor [3] of 94%. It took 60 nM to reach a half-maximal effect at Mu-type opioid receptor [4] (EC50).

As for `C[C@@H]1CN(CCCc2ccccc2)[C@@H]2CCC[C@]1(c1cccc(O)c1)C2`, the inhibitory constant (Ki) is 1.61 nM on Mu-type opioid receptor [6], 7.79 nM in test [7] and 161 nM in test [9].

In the case of `CN[C@H]1C[C@H]2C[C@@](c3cccc(O)c3)(C1)[C@H](C)CN2CCCc1ccccc1`, the Emax in test [5] was determined as 101%; on Mu-type opioid receptor [3], 105%. Besides, the Ki at Mu-type opioid receptor [6] came out at 0.371 nM; in test [7], 20.9 nM; in test [9], 36.2 nM. Besides, the 50% effective concentration (EC50) came to 14.8 nM in test [8] and 15 nM at Mu-type opioid receptor [4].

On to `CCCN[C@H]1C[C@H]2C[C@@](c3cccc(O)c3)(C1)[C@H](C)CN2CCCc1ccccc1`, for which the EC50 turned out to be 293 nM in test [10] and 18 nM on Mu-type opioid receptor [4]. The inhibition constant Ki amounted to 1.66 nM on Mu-type opioid receptor [6], 1.4 nM in test [7] and 73.8 nM in test [9]. Further, the Agonist potency in test [2] was > 5000 nM. The Emax came out at 57% at Mu-type opioid receptor [3] and 20.7% in test [11].

For the compound `CCN[C@H]1C[C@H]2C[C@@](c3cccc(O)c3)(C1)[C@H](C)CN2CCCc1ccccc1`, the figures for the Ki (at Mu-type opioid receptor [6]; in test [7]; in test [9]) were 3.35 nM, 8.22 nM and 264 nM, respectively. For the same compound, the Agonist potency in test [2] was > 5000 nM. The maximal effect (Emax) at Mu-type opioid receptor [3] is 14%. For the same compound, a half-maximal effect at Mu-type opioid receptor [4] (EC50) was put at 33 nM.
